Source: ChEMBL document CHEMBL2046403, “Biochemical and pharmacological evaluation of 4-hydroxychromen-2-ones bearing polar C-3 substituents as anticoagulants” (Eur J Med Chem, 2012)

Assays:
[1] = test system: Rattus norvegicus; assay: Hepatotoxicity in Wistar albino rat assessed as change in serum protein level at 0.5 mg/kg, ip measured after 24 hrs; format: toxicity, organism-based; design: dose 0.5 mg/kg, route intraperitoneal; settings: in vivo
[2] = test system: Plasma; assay: Anticoagulant activity in Wistar albino rat plasma assessed as international normalized ratio at 0.5 mg/kg, ip; format: functional; settings: route intraperitoneal
Procedure, shortened: (§1)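 Adult Wistar rats (2.5 months, 220–250 g), three per compound and control, were given a single i.p. dose of 0.1 or 0.5 mg/kg in ethanol solution and sacrificed 24 h later. […] Plasma prothrombin time was measured by Quick method and reported in seconds and as INR, from at least three measurements.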

[3] = test system: Rattus norvegicus; assay: Hepatotoxicity in Wistar albino rat assessed as change in serum iron level at 0.5 mg/kg, ip measured after 24 hrs; format: toxicity, organism-based; design: dose 0.5 mg/kg, route intraperitoneal; settings: in vivo
[4] = test system: Rattus norvegicus; assay: Hepatotoxicity in Wistar albino rat assessed as change in serum ALP level at 0.5 mg/kg, ip measured after 24 hrs; format: toxicity, organism-based; design: dose 0.5 mg/kg, route intraperitoneal; settings: in vivo
[5] = test system: Plasma; assay: Anticoagulant activity in Wistar albino rat plasma assessed as prothrombin time at 0.5 mg/kg, ip; format: functional; settings: route intraperitoneal
Procedure, shortened: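 Adult Wistar rats (2.5 months, 220–250 g), three per compound and control, were given a single i.p. dose of 0.1 or 0.5 mg/kg in ethanol solution and sacrificed 24 h later. Plasma prothrombin time was measured by Quick method and reported in seconds and as INR, from at least three measurements.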

[6] = test system: Rattus norvegicus; assay: Hepatotoxicity in Wistar albino rat assessed as change in serum gamma-GT level at 0.5 mg/kg, ip measured after 24 hrs; format: toxicity, organism-based; design: dose 0.5 mg/kg, route intraperitoneal; settings: in vivo
[7] = test system: Plasma; assay: Anticoagulant activity in Wistar albino rat plasma assessed as prothrombin time at 0.1 mg/kg, ip; format: functional; settings: route intraperitoneal; procedure, shortened: as §1
[8] = test system: Rattus norvegicus; assay: Hepatotoxicity in Wistar albino rat assessed as change in serum albumin level at 0.5 mg/kg, ip measured after 24 hrs; format: toxicity, organism-based; design: dose 0.5 mg/kg, route intraperitoneal; settings: in vivo
[9] = test system: Plasma; assay: Anticoagulant activity in Wistar albino rat plasma assessed as international normalized ratio at 0.1 mg/kg, ip; format: functional; settings: route intraperitoneal; procedure, shortened: as §1
[10] = test system: Plasma; assay: Anticoagulant activity in Wistar albino rat plasma assessed as fibrin time; format: functional
Procedure, shortened: (§2)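 Adult albino Wistar rats (2.5 months old, 220–250 g), three per compound and control. […] Fibrin time and fibrinogen were determined on plasma. Fibrinogen was quantified by biuret method at 540 nm. At least three measurements, reported with standard deviation.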

[11] = test system: Plasma; assay: Anticoagulant activity in human plasma assessed as prothrombin time at 1 mg/ml; format: functional
Procedure, shortened: (§3)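 Frozen human plasma (blood type A+) was used. Compounds were prepared at 1 mg/mL in a vehicle of 96% EtOH, 0.9% NaCl, 20% glycerol and phosphate buffer pH 7. Prothrombin time was measured by Quick method and reported in seconds and as INR, with SD from at least three measurements.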

[12] = test system: Plasma; assay: Anticoagulant activity in human plasma assessed as international normalized ratio at 1 mg/ml; format: functional; procedure, shortened: as §3
[13] = test system: Rattus norvegicus; assay: Hepatotoxicity in Wistar albino rat assessed as change in serum AST level at 0.5 mg/kg, ip measured after 24 hrs; format: toxicity, organism-based; design: dose 0.5 mg/kg, route intraperitoneal; settings: in vivo
[14] = test system: Rattus norvegicus; assay: Hepatotoxicity in Wistar albino rat assessed as change in serum bilirubin level at 0.5 mg/kg, ip measured after 24 hrs; format: toxicity, organism-based; design: dose 0.5 mg/kg, route intraperitoneal; settings: in vivo
[15] = test system: Plasma; assay: Anticoagulant activity in Wistar albino rat plasma assessed as fibrinogen level; format: functional; procedure, shortened: as §2
[16] = test system: Rattus norvegicus; assay: Hepatotoxicity in Wistar albino rat assessed as change in serum ALT level at 0.5 mg/kg, ip measured after 24 hrs; format: toxicity, organism-based; design: dose 0.5 mg/kg, route intraperitoneal; settings: in vivo
[17] = test system: Rattus norvegicus; assay: Anticoagulant activity in Wistar rats in vivo assessed as prothrombin time
[18] = test system: Rattus norvegicus; assay: Drug metabolism in Wistar albino rat assessed as coumarin-7-glucuronide level in urine at 1 mg/kg, ip measured after 72 hrs by GC/MS analysis; settings: in vivo
[19] = test system: Rattus norvegicus; assay: Hepatotoxicity in Wistar albino rat assessed as change in serum iron level at 0.5 mg/kg/day, ip administered for 5 days measured after second compound dose; format: toxicity, organism-based; design: route intraperitoneal; settings: in vivo, 120 h
[20] = test system: Rattus norvegicus; assay: Hepatotoxicity in Wistar albino rat assessed as change in serum AST level at 0.5 mg/kg, ip measured after 24 hrs relative to untreated control; format: toxicity, organism-based; design: dose 0.5 mg/kg, route intraperitoneal; settings: in vivo
Procedure, shortened: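 Serum AST was measured 24 h after a single 0.5 mg/kg i.p. dose (ethanol solution) in Wistar rats, three per group, by IFCC UV kinetic method at 340 nm. Activity was expressed as fold of the negative (96% ethanol) control, and compared by one-way ANOVA with post-hoc tests.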

[21] = test system: Rattus norvegicus; assay: Hepatotoxicity in Wistar albino rat assessed as change in serum AST level at 0.5 mg/kg/day, ip administered for 5 days measured after second compound dose; settings: in vivo, 120 h
[22] = test system: Plasma; assay: Anticoagulant activity in Wistar albino rat plasma assessed as prothrombin time at 0.5 mg/kg/day, ip administered for 5 days measured after second dose; format: functional; settings: route intraperitoneal
Procedure, shortened: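 Wistar rats, three per group, were dosed i.p. at 0.5 mg/kg per day over five days in ethanol solution and sacrificed on day six. Plasma prothrombin time was measured by Quick method after the second 0.5 mg/kg administration, reported in seconds and INR. Where animals were dosed more than once, PTs were averaged.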

[23] = test system: Plasma; assay: Anticoagulant activity in Wistar albino rat plasma assessed as prothrombin time at 0.5 mg/kg, ip relative to warfarin; format: functional; settings: route intraperitoneal
Procedure, shortened: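 Rats (Wistar, 220–250 g, n=3 per group) were dosed i.p. with 0.5 mg/kg compound in ethanol solution. Prothrombin time was measured in plasma by Quick method and expressed as fold of the matching control value. […] Groups were compared by one-way ANOVA with Dunnett T3 or Bonferroni post-hoc tests.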

[24] = test system: Rattus norvegicus; assay: Hepatotoxicity in Wistar albino rat assessed as change in serum gamma-GT level at 0.5 mg/kg, ip administered for 5 days measured after second compound dose; format: toxicity, organism-based; design: dose 0.5 mg/kg, route intraperitoneal; settings: in vivo, 120 h
[25] = test system: Plasma; assay: Anticoagulant activity in Wistar albino rat plasma assessed as fibrinogen level at 0.5 mg/kg/day, ip administered for 5 days; format: functional; settings: route intraperitoneal
Procedure, shortened: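 Wistar rats (220–250 g), three per group, got one i.p. dose of 0.5 mg/kg per day for five days and were sacrificed on day six. […] Plasma fibrinogen was measured by biuret method at 540 nm.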

[26] = test system: Rattus norvegicus; assay: Drug metabolism in Wistar albino rat assessed as 7-hydroxycoumarin level in urine at 1 mg/kg, ip measured after 72 hrs by GC/MS analysis; settings: in vivo
[27] = test system: Rattus norvegicus; assay: Hepatotoxicity in Wistar albino rat assessed as change in serum ALT level at 0.5 mg/kg/day, ip administered for 5 days measured after second compound dose; settings: in vivo, 120 h

| SMILES | Activity [1] [g/L] | Ratio [2] | Activity [3] [µmol/L] | Activity [4] [U/L] | PT [5] [s] | Activity [6] [U/L] | PT [7] [s] | Activity [8] [g/L] | Ratio [9] | Time [10] [s] | PT [11] [s] | Ratio [12] | Activity [13] [U/L] | Activity [14] [µmol/L] | Activity [15] [g/L] | Activity [16] [U/L] | IC50 [17] [µM] | further results |
| --- | --- | --- | --- | --- | --- | --- | --- | --- | --- | --- | --- | --- | --- | --- | --- | --- | --- | --- |
| O=c1oc2ccccc2c(O)c1-c1csc(Nc2ccc([N+](=O)[O-])cc2)n1 | 63 | 0.68 | 14.8 | 204 | 9.1 | 3.8 | 8.1 | 37.2 | 0.65 | 33.7 | 25 | 2.44 | 264.4 | 1.7 | 1.8 | 68.7 | 2340 |  |
| COC(=O)/C(C(C)=O)=C(/C)c1c(O)c2ccccc2oc1=O | 66.4 | 0.94 | 23.9 | 285 | 9.8 | 2.8 | 9.3 | 38.9 | 0.92 | 40.7 | 19 | 1.8 | 236.9 | 1.7 | 1.6 | 65.5 | 1150 |  |
| O=c1oc2ccccc2c(O)c1-c1csc(Nc2cccc3ccccc23)n1 | 72.8 | 0.94 | 24.6 | 210 | 9.7 | 4.3 | 9.2 | 41.3 | 0.94 | 33.2 | 27.5 | 2.7 | 345.3 | 2 | 1.9 | 85 | 589 |  |
| Cc1cccc(Nc2nc(-c3c(O)c4ccccc4oc3=O)cs2)c1 | 66.2 |  | 28.4 | 172 | 9.7 | 2.2 | 9.6 | 41.9 |  | 27.6 | 25 |  | 284.6 | 1.8 | 2 | 67.3 | 69.2 | Drug metabolism [18]: Active; Activity [19]: 17.3 µmol/L; fold change (FC) [20]: 1.68; AST [21]: 175.5 U/L; PT [22]: 28.1 s; Activity [23]: 79.51%; Activity [24]: 3 U/L; Activity [25]: 1.2 g/L; Drug metabolism [26]: Active; ALT [27]: 62.4 U/L |
| COC(=O)/C=C(/C)c1c(O)c2ccccc2oc1=O | 65.2 | 0.67 | 54.2 | 333 | 9 | 3 | 8 | 39 | 0.64 | 35.2 | 20 | 1.9 | 154.3 | 1.4 | 1.8 | 57.2 | 2750 |  |
